Bioassay records (PubChem BioAssay)
The list is not random: actives were taken first. Their share in the collection is about 2.1%.
HTR2A ag = activates the mouse 5-HT2A serotonin receptor | P35363 | CHO-K1 mHTR2A beta-arrestin complementation, luminescence; percent of 30 µM serotonin response | activation, % at 7.6 µM | 0.66% of 360,000 active;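 active means activation above a run cutoff, the mean activation of all tested compounds plus 3 SD, cut at about 14% in these data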;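 further: 0% = plate median of compound wells and 100% = 30 µM serotonin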
APJ antagonist = blocks the human apelin receptor APJ | P35414 | CHO-K1 APJ beta-arrestin complementation, luminescence | inhibition, % at 20 µM | 0.32% of 330,000 active | AID 2521;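 active means inhibition above about 40% at 20 µM, limit read from the data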;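 further: cells challenged with 10 nM apelin-13 agonist together with compound; plate controls were apelin-13 plus DMSO wells for no effect and DMSO wells lacking apelin-13 for full effect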
EBI2 antag = blocks human EBI2 receptor beta-arrestin signaling; P32249; EBI2 beta-arrestin recruitment, luminescence, 7a,25-OHC stimulated; inhibition, % at 5 µM; 0.81% of 360,000 active; in the data active means inhibition above about 38%;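 further: enzyme fragment complementation signal reports receptor beta-arrestin coupling in cells; 0% = agonist plus DMSO wells and 100% = wells without agonist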
Target sequence (P32249 whole entry, looked up, the tested form may be a part): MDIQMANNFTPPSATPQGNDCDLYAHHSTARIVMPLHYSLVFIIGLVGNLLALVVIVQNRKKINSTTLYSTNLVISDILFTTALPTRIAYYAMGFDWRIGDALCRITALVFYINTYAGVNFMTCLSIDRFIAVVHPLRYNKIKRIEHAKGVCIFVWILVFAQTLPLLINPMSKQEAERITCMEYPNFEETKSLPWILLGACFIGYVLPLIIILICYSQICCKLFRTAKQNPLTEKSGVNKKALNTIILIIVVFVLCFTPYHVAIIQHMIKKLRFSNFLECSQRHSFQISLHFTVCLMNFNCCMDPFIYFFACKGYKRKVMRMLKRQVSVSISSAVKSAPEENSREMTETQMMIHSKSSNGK
APJ agonist = activates the human apelin receptor APJ | 0.11% of 330,000 active | activation, % at 20 µM | CHO-K1 APJ PathHunter beta-arrestin, luminescence; 0% DMSO wells, 100% apelin;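 active means activation more than six SD over the plate average, tested at 20 µM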;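 further: 0% = DMSO alone and 100% = apelin-13 at 10 nM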
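Assay system: CHO-K1 cells stably expressing ProLink-tagged human APJ and arrestin–beta-gal acceptor. Compound dosing: 20 µM single point, 1% DMSO. Times: 16-18 h seeding, 90 min dark compound exposure, 60 min detection. Detection: beta-gal luminescence. Evaluation: APJ–arrestin association signal. Controls: negative DMSO alone, positive Apelin-13 at 10 nM.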
CXCR6 inh = inhibitors of human CXCR6 receptor; CHO-K1 PathHunter CXCR6 beta-arrestin, luminescence; 0.36% of 360,000 active; O00574; inhibition, % at 20 µM; in the data active means inhibition above about 34%, passing the limit was not always enough;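 further: antagonist mode with CXCL16 agonist at 10 nM final; 0% = 10 nM CXCL16 with DMSO and 100% = unstimulated wells without agonist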
CCR6 antagonist = blocks CCL20-driven beta-arrestin recruitment at human CCR6; AID 493098; 0.49% of 340,000 active; inhibition, % at 20 µM; CHO-K1 CCR6 PathHunter beta-arrestin, luminescence, CCL20-stimulated; P51684;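 active means compounds whose inhibition of the agonist-driven luminescence signal at 20 µM reaches about 50%, limit read from the data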;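 further: cells stimulated with CCL20 at 14 nM final; plate controls were DMSO with CCL20 for no effect and DMSO without agonist for full effect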
OPRM1 ag = counter-screen for mouse HTR2A agonists: human mu opioid receptor agonists | shares compounds with HTR2A ag | U2OS OPRM1 beta-arrestin PathHunter, luminescence; DMSO 0%, DAMGO 9.3 µM 100% | activation, % at 9.3 µM | 5.3% of 2,300 active | AID 624380;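 active means mean activation above the mean of DMSO-only wells plus 3 SD, cut at about 0.5% in these data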
m5-HT2A ag conf = mouse HTR2A agonism confirmed | shares compounds with HTR2A ag | CHO-K1 PathHunter beta-arrestin recruitment, luminescence; DMSO 0%, 30 µM serotonin 100% | activation, % at 7.6 µM | 19% of 2,300 active | AID 624381;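 active means mean activation across triplicates above the hit threshold derived in the original primary screen, cut at about 15% in these data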
Starred values were filed as active, the others as inactive; ! = a repeat was not active.

For CCOc1ccc(CCNC(=O)COC(=O)COc2ccc(C#N)cc2)cc1OCC the results were HTR2A ag 5, APJ antagonist -52, EBI2 antag -3, APJ agonist -4, CXCR6 inh -1 and CCR6 antagonist 8.
COc1cccc(-c2cc(N3CCN(C(=O)c4ccoc4)CC3)n3nc(-c4cccc(Cl)c4)cc3n2)c1 was read as HTR2A ag 16*, EBI2 antag 28, CXCR6 inh 8, OPRM1 ag -1 and m5-HT2A ag conf -1.
For CCC(=O)Nc1c(C#N)c2nc3ccccc3nc2n1C1CCCCC1 the results were HTR2A ag 2, APJ antagonist 10, EBI2 antag 2, APJ agonist -4, CXCR6 inh 2 and CCR6 antagonist 10.
Screening O=C(/C=C/c1ccccn1)c1ccc(Br)cc1O returned HTR2A ag 0, EBI2 antag 13, CXCR6 inh -1 and CCR6 antagonist 17.
For Cc1nn(C)c(Cl)c1CN1CCN(C2CCCC2)C(CCO)C1 (stereo not drawn) the results were HTR2A ag 24*, APJ antagonist -19, EBI2 antag 4, APJ agonist 0, CXCR6 inh 1, CCR6 antagonist -4, OPRM1 ag -1 and m5-HT2A ag conf 2.
For COc1ccc(S(=O)(=O)N2CCOC2CNC(=O)C(=O)NCCc2ccccc2)cc1C (stereo not drawn) the results were HTR2A ag 16*, APJ antagonist 7, EBI2 antag -6, APJ agonist 0, CXCR6 inh -4, CCR6 antagonist 0, OPRM1 ag -1 and m5-HT2A ag conf -5.
Cc1cccc2c(C(=O)N3CCCCC3)cc(-c3ccccc3)nc12 was read as HTR2A ag -4, APJ antagonist 0, EBI2 antag 20, APJ agonist -6, CXCR6 inh 1 and CCR6 antagonist 8.
`Cc1ccc(NC2CCCN(C(=O)c3ccc(C)c(N4CCNC4=O)c3)C2)cc1C` (stereo not drawn) gave HTR2A ag -2, APJ antagonist 24, EBI2 antag -1, APJ agonist 3, CXCR6 inh 7 and CCR6 antagonist -10.
Screening CCOC(=O)N(O)c1ccc(C=Cc2ccccc2)cc1 returned HTR2A ag -1, EBI2 antag -12, CXCR6 inh -10 and CCR6 antagonist -6.
Screening FC(F)(F)Oc1ccc(Nc2nc(N3CCOCC3)nc(N3CCOCC3)n2)cc1 returned HTR2A ag 15*, APJ antagonist 7, EBI2 antag 4, APJ agonist -4, CXCR6 inh 4, CCR6 antagonist 10, OPRM1 ag 0 and m5-HT2A ag conf -4.
COc1ccc(-c2cnc3c(NC=O)cc(-c4ccc(C(=O)N5CCOCC5)cc4)cn23)cc1OC was read as HTR2A ag 17*, EBI2 antag -22, CXCR6 inh 3, OPRM1 ag -1 and m5-HT2A ag conf 2.
Screening COc1ccc(CCNC(=O)c2ccc(OCc3c(C)noc3C)c(OC)c2)cc1 returned HTR2A ag 4, APJ antagonist 2, EBI2 antag -5, APJ agonist 1, CXCR6 inh 3 and CCR6 antagonist 6.
Screening CCN(Cc1ccccc1)C(=O)Cn1cc(S(=O)(=O)NC)c(S(=O)(=O)NC)c1 returned HTR2A ag 16*, APJ antagonist 16, EBI2 antag -4, APJ agonist -2, CXCR6 inh -3, CCR6 antagonist 7, OPRM1 ag 0 and m5-HT2A ag conf 0.
CC(C(=O)Nc1ccc(C#N)cc1)N1CCN(C(=O)C2CC2)CC1 (stereo not drawn) was read as HTR2A ag 3, APJ antagonist 0, EBI2 antag -1, APJ agonist -2, CXCR6 inh -3 and CCR6 antagonist -5.
O=C(NCC1CCCCC1)c1ccc2nc([C@@H]3O[C@H](CO)[C@H](O)[C@H](O)[C@H]3O)[nH]c2c1 was read as HTR2A ag 2, EBI2 antag -9 and CXCR6 inh -7.
`COc1ccc([N+](=O)[O-])cc1NC(=O)C(C)N(C)Cc1ccc(Br)cc1` (stereo not drawn) gave HTR2A ag -1, APJ antagonist 9, EBI2 antag 37, APJ agonist -3, CXCR6 inh 12 and CCR6 antagonist 17.
`Oc1cc2c(cc1O)[C@@H](c1ccccc1)CNCC2` gave HTR2A ag 19*, EBI2 antag -2, CXCR6 inh 0, CCR6 antagonist 3, OPRM1 ag 0 and m5-HT2A ag conf 48*.
Screening N#C/C(=C(/O)c1ccc([N+](=O)[O-])o1)c1nc2ccccc2[nH]1 returned HTR2A ag 0, APJ antagonist -2, EBI2 antag -6, APJ agonist 2, CXCR6 inh 28 and CCR6 antagonist 40.
`O=C(CSc1ccc2ccccc2c1)NCCc1ccc(O)c(O)c1` gave HTR2A ag 31*, APJ antagonist -17, EBI2 antag 11, APJ agonist -1, CXCR6 inh -2, CCR6 antagonist 2, OPRM1 ag 0 and m5-HT2A ag conf 101*.
Screening CCCCOc1ccc(S(=O)(=O)NC(=O)C2(C)CCN2C(=O)CCc2ccccc2)cc1 (stereo not drawn) returned HTR2A ag 17*, EBI2 antag -6, CXCR6 inh 3, OPRM1 ag 0 and m5-HT2A ag conf -2.
O=C1N/C(=N/O)S/C1=C\c1ccccc1-n1cccn1 was read as HTR2A ag 16*, APJ antagonist -6, EBI2 antag -15, APJ agonist -1, CXCR6 inh -5, CCR6 antagonist -10, OPRM1 ag 0 and m5-HT2A ag conf 0.
For COc1ccccc1Nc1nc(N2CCOCC2)nc(N2CCOCC2)n1 the results were HTR2A ag 16*!, APJ antagonist 12, EBI2 antag 8, APJ agonist -5, CXCR6 inh 2, CCR6 antagonist 5, OPRM1 ag 0 and m5-HT2A ag conf 1.
C/C(=N\Nc1cc(C)nc(-c2ccccc2)n1)c1cccc([N+](=O)[O-])c1 was read as HTR2A ag 3, APJ antagonist -1, EBI2 antag 21, APJ agonist -4, CXCR6 inh -4 and CCR6 antagonist 4.
`Fc1ccc(F)c(CN2CCN(c3ncccn3)CC2)c1` gave HTR2A ag 44*, APJ antagonist 0, EBI2 antag 10, APJ agonist 7, CXCR6 inh 9, CCR6 antagonist 1, OPRM1 ag -1 and m5-HT2A ag conf 101*.
